ChEMBL document CHEMBL2062509, “Synthesis of benzo-annulated tryptanthrins and their biological properties” (Bioorg Med Chem, 2012)
≈ marks a conversion by molar mass, not a printed value.

Key:
DU-145 = test: Cytotoxicity against human DU145 cells after 72 hrs by MTT assay; assay type: functional, cell-based; details: DU-145, 72 h
Bos taurus [1] = organism: Bos taurus; test: Inhibition of calf thymus DNA topoisomerase 1-mediated relaxation of supercoiled pBR322 DNA at 100 uM after 30 mins by agarose gel electrophoresis analysis
T47D = test: Cytotoxicity against human T47D cells after 72 hrs by MTT assay; assay type: functional, cell-based
[2] = molecular target: DNA topoisomerase 2-alpha (Homo sapiens) (UniProt P11388); test: Inhibition of human DNA topoisomerase 2alpha-mediated relaxation of supercoiled pBR322 DNA at 100 uM after 30 mins by agarose gel electrophoretic analysis
DNA topoisomerase 2-alpha (Homo sapiens), sequence (P11388 whole entry): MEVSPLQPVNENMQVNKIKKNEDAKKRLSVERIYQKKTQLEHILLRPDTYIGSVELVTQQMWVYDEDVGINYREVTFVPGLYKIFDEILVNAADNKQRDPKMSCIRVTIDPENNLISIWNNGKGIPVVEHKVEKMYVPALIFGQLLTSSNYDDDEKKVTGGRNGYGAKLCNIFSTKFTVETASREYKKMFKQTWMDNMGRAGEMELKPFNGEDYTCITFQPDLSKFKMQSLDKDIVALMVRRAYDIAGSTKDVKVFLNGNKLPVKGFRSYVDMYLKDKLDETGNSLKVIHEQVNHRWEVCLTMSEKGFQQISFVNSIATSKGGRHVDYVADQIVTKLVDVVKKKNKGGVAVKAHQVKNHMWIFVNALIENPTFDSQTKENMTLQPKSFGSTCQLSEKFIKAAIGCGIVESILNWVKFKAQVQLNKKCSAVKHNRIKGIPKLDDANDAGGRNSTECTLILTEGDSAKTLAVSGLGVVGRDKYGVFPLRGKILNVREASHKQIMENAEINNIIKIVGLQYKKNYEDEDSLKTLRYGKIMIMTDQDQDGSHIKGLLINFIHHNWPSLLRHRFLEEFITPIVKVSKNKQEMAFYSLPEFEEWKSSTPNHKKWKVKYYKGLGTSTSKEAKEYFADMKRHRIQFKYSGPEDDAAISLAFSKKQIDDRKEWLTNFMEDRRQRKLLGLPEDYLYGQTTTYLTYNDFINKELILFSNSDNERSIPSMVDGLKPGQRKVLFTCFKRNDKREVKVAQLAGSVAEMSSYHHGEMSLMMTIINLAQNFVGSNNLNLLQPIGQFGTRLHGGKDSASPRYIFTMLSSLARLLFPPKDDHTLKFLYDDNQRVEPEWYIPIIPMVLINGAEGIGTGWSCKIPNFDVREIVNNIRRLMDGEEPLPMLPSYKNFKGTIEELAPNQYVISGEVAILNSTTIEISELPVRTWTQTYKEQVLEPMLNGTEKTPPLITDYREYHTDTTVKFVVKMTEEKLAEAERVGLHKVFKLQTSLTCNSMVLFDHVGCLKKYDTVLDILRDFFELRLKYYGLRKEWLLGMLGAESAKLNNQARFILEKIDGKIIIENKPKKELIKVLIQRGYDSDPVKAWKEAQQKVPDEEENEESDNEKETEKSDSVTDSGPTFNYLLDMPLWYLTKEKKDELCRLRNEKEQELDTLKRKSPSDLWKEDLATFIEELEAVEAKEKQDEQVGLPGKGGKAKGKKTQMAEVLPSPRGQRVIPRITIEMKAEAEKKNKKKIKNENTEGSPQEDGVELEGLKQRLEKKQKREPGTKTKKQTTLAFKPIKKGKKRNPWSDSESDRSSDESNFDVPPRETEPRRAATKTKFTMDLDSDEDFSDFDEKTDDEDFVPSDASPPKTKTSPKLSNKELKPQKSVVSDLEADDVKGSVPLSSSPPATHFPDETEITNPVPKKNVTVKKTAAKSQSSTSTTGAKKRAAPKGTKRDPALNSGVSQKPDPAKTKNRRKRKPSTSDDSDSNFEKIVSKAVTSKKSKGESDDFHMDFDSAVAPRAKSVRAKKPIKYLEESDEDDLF
Procedure, shortened: (§1)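 Human topo IIα (0.2 units) and 100 ng supercoiled pBR322, 30 min at 37 °C with or without compound in 10 mM Tris-HCl pH 7.9, 50 mM NaCl, 5 mM MgCl2, 1 mM EDTA, 1 mM ATP, 15 µg/mL BSA. Quenched with 7 mM EDTA. Resolved on 1% agarose in TAE (25 V, 4 h), ethidium-stained, supercoiled DNA quantified under UV.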

Bos taurus [3] = organism: Bos taurus; test: Inhibition of calf thymus DNA topoisomerase 1-mediated relaxation of supercoiled pBR322 DNA at 20 uM after 30 mins by agarose gel electrophoresis analysis
HEK293 = test: Cytotoxicity against human HEK293 cells after 72 hrs by MTT assay; assay type: cell-based; details: HEK293, 72 h
HCT-15 = test: Cytotoxicity against human HCT15 cells after 72 hrs by MTT assay; assay type: functional, cell-based; details: HCT-15, 72 h
[4] = molecular target: DNA topoisomerase 2-alpha (Homo sapiens) (UniProt P11388); test: Inhibition of human DNA topoisomerase 2alpha-mediated relaxation of supercoiled pBR322 DNA at 20 uM after 30 mins by agarose gel electrophoretic analysis; procedure, shortened: as §1
[5] = tested on: Mycobacterium tuberculosis; test: Antituberculosis activity against Mycobacterium tuberculosis; assay type: functional
[6] = molecular target: T1, Polyunsaturated fatty acid 5-lipoxygenase (Homo sapiens, UniProt P09917); test: Inhibition of 5-lipoxygenase
T1 sequence (P09917 whole entry): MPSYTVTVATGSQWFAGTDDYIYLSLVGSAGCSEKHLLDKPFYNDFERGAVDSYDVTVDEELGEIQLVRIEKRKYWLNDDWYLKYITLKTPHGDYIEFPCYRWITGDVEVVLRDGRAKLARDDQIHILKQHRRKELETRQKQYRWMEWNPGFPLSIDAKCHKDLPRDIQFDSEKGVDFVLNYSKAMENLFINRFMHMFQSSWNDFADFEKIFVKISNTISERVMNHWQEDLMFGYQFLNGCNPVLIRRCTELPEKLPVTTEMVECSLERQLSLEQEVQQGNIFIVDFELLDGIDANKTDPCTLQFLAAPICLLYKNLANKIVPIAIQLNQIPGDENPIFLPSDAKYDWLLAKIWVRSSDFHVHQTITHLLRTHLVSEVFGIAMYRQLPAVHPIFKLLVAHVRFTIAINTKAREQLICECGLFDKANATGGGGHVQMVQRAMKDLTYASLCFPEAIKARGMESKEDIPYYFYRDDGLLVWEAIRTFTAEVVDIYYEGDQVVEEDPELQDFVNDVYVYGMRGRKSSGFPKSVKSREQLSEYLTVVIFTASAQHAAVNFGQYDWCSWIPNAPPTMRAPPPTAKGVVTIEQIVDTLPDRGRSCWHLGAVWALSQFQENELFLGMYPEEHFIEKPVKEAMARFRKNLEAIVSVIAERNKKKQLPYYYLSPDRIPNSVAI

HT-1376 = test: Cytotoxicity against human HT-1376 cells; assay type: functional

Compound	IC50 (DU-145)	inhibition (Bos taurus [1])	IC50 (T47D)	inhibition [2]	inhibition (Bos taurus [3])	IC50 (HEK293)	IC50 (HCT-15)	inhibition [4]	MIC [5]	IC50 [6]	Activity (HT-1376)
O=C1c2c(ccc3ccccc23)-n2c1nc1ccccc1c2=O	27.7 µM	47.8%	31.3 µM	8.13%	4.9%	25.7 µM	24.7 µM	–	–	–	–
O=C1c2ccc3ccccc3c2-n2c1nc1cc3ccccc3cc1c2=O	32.3 µM	84.1%	34.9 µM	53.5%	3.5%	20.3 µM	24 µM	19.1%	–	–	–
CC[C@@]1(O)C(=O)OCc2c1cc1n(c2=O)Cc2cc3ccccc3nc2-1 [CAMPTOTHECIN]	9.29 µM	63.1%	9.17 µM	–	26.3%	7.94 µM	9.92 µM	–	–	–	–
O=C1c2cc3ccccc3cc2-n2c1nc1ccccc1c2=O	17.8 µM	69.6%	21.5 µM	75.9%	5.4%	10.7 µM	6.15 µM	5.95%	–	–	–
COc1cccc2c1C(=O)c1c(O)c3c(c(O)c1C2=O)C[C@@](O)(C(=O)CO)C[C@@H]3O[C@H]1C[C@H](N)[C@H](O)[C@H](C)O1 [DOXORUBICIN]	–	–	1.82 µM	–	–	1 µM	1.76 µM	–	–	–	–
O=C1c2ccccc2-n2c1nc1cc3ccccc3cc1c2=O [BENZO[K]TRYPTANTHRIN]	26 µM	18.8%	23.1 µM	16%	–	31.5 µM	25.8 µM	–	–	–	–
O=C1c2cc3ccccc3cc2-n2c1nc1cc3ccccc3cc1c2=O	26.1 µM	41.9%	25.7 µM	12.6%	3.6%	2.31 µM	26.2 µM	–	–	–	–
O=C1c2c(ccc3ccccc23)-n2c1nc1cc3ccccc3cc1c2=O	34 µM	39.1%	25.2 µM	71.3%	3.8%	24.2 µM	32.8 µM	5.83%	–	–	–
COc1cc([C@@H]2c3cc4c(cc3[C@@H](O[C@@H]3O[C@@H]5CO[C@@H](C)O[C@H]5[C@H](O)[C@H]3O)[C@H]3COC(=O)[C@H]23)OCO4)cc(OC)c1O [ETOPOSIDE]	1.42 µM	–	1.21 µM	–	–	0.41 µM	0.28 µM	–	–	–	–
O=C1c2ccc3ccccc3c2-n2c1nc1ccccc1c2=O	21.4 µM	53.4%	22.8 µM	14%	4.1%	22.1 µM	12.6 µM	–	–	–	–
O=C1c2ccccc2-n2c1nc1ccccc1c2=O [TRYPTANTHRIN]	6.22 µM	68.4%	14.3 µM	4.54%	4.09%	4.11 µM	8.49 µM	–	10 µg/mL (≈ 40.3 µM)	0.15 µM	10 µM
